Reference: ChEMBL document CHEMBL1136914, “Synthesis and structure-activity relationships of bengazole A analogs” (2009)
Converted amounts (≈) assume the structure as drawn. The source made the active and inactive calls. No cut-off for these calls is given here.

What was measured:
Candida albicans [1] = assay: Antifungal activity against Candida albicans ATCC 14503 up to 300 ug/disk by paper disk diffusion assay; format: functional, organism-based
Outline: (§1)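 Disk diffusion on agar; test material applied as μg per paper disk (doses up to 300 μg/disk); activity read as zone of growth inhibition in mm.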

Nakaseomyces glabratus [2] = assay: Antifungal activity against Candida glabrata up to 300 ug/disk by paper disk diffusion assay; format: functional, organism-based; outline: as §1
Candida albicans [3] = assay: Antifungal activity against Candida albicans isolate 96-489 up to 300 ug/disk by paper disk diffusion assay; format: functional, organism-based; outline: as §1
Pichia kudriavzevii [4] = assay: Antifungal activity against Candida krusei up to 300 ug/disk by paper disk diffusion assay; format: functional, organism-based; outline: as §1
Candida albicans [5] = assay: Antifungal activity against Candida albicans ATCC 14503 after 24 hrs by microbroth dilution method; format: functional; details: ATCC 14503, 24 h
Outline: (§2)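 Microbroth dilution MIC in RPMI medium, incubated at 37 °C for 24 h; MIC reported in μg/mL.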

Nakaseomyces glabratus [6] = assay: Antifungal activity against fluconazole-resistant Candida glabrata at 10 ug/disk by disk diffusion assay; format: functional; details: read-out: IZ
Outline: (§3)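 Agar disk diffusion against a panel of five Candida species, including fluconazole-resistant strains. Compound was applied per disk at doses up to 300 μg/disk. Activity was read as the diameter of the zone of growth inhibition, in mm.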

Pichia kudriavzevii [7] = assay: Antifungal activity against Candida krusei at 10 ug/disk by disk diffusion assay; format: functional; details: read-out: IZ; outline: as §1
Candida albicans [8] = assay: Antifungal activity against fluconazole-resistant Candida albicans CDFR1 […]; format: functional
Candida albicans [9] = assay: Antifungal activity against Candida albicans isolate 96-489 after 24 hrs by microbroth dilution method; format: functional; details: isolate 96-489, 24 h; outline: as §2
Candida albicans [10] = assay: Antifungal activity against Candida albicans isolate 96-489 at 10 ug/disk by disk diffusion assay; format: functional; details: read-out: IZ; outline: as §1
Escherichia coli = assay: Antibacterial activity against Escherichia coli; format: functional, organism-based
Pseudomonas aeruginosa = assay: Antibacterial activity against Pseudomonas aeruginosa; format: functional, organism-based
Staphylococcus aureus = assay: Antibacterial activity against Staphylococcus aureus; format: functional, organism-based
Candida albicans [11] = assay: Antifungal activity against Candida albicans ATCC 14503 at 10 ug/disk by disk diffusion assay; format: functional; details: read-out: IZ; outline: as §3
Candida albicans [12] = assay: Antifungal activity against Candida albicans ATCC 14503; format: functional
Candida albicans [13] = assay: Antifungal activity against fluconazole-resistant Candida albicans CDFR1 at 10 ug/disk by disk diffusion assay; format: functional; details: read-out: IZ; outline: as §3
Pichia kudriavzevii [14] = assay: Antifungal activity against Candida krusei after 48 hrs by microbroth dilution method; format: functional
Outline: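 Microbroth dilution MIC in RPMI medium at 37 °C, with incubation extended to 48 h; MIC given in μg/mL.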

Pichia kudriavzevii [15] = assay: Antifungal activity against Candida krusei at 300 ug/disk by disk diffusion assay; format: functional; details: read-out: IZ; outline: as §1
Candida albicans [16] = assay: Antifungal activity against Candida albicans isolate 96-489 at 300 ug/disk by disk diffusion assay; format: functional; details: read-out: IZ; outline: as §3
Candida albicans [17] = assay: Antifungal activity against Candida albicans ATCC 14503 at 300 ug/disk by disk diffusion assay; format: functional; details: read-out: IZ; outline: as §1
Candida albicans [18] = assay: Antifungal activity against fluconazole-resistant Candida albicans CDFR1 at 300 ug/disk by disk diffusion assay; format: functional; details: read-out: IZ; outline: as §3
Nakaseomyces glabratus [19] = assay: Antifungal activity against fluconazole-resistant Candida glabrata at 300 ug/disk by disk diffusion assay; format: functional; details: read-out: IZ; outline: as §3
Candida albicans [20] = assay: Antifungal activity against Candida albicans ATCC 14503 at 5 ug/disk by disk diffusion assay; format: functional; details: read-out: IZ; outline: as §1
Pichia kudriavzevii [21] = assay: Antifungal activity against Candida krusei at 5 ug/disk by disk diffusion assay; format: functional; details: read-out: IZ; outline: as §1
Candida albicans [22] = assay: Antifungal activity against fluconazole-resistant Candida albicans CDFR1 at 5 ug/disk by disk diffusion assay; format: functional; details: read-out: IZ; outline: as §3
Nakaseomyces glabratus [23] = assay: Antifungal activity against fluconazole-resistant Candida glabrata at 5 ug/disk by disk diffusion assay; format: functional; details: read-out: IZ; outline: as §3
Candida albicans [24] = assay: Antifungal activity against Candida albicans isolate 96-489 at 5 ug/disk by disk diffusion assay; format: functional; details: read-out: IZ; outline: as §1

Row | SMILES | Activity (Candida albicans [1]) | Activity (Nakaseomyces glabratus [2]) | Activity (Candida albicans [3]) | Activity (Pichia kudriavzevii [4]) | MIC (Candida albicans [8]) [µg/mL] | zone of inhibition at 300 µg/disc (Pichia kudriavzevii [15]) [mm] | zone of inhibition at 300 µg/disc (Candida albicans [16]) [mm] | zone of inhibition at 300 µg/disc (Candida albicans [17]) [mm] | zone of inhibition at 300 µg/disc (Nakaseomyces glabratus [19]) [mm] | other results
1 | CCCCCCCCCCCCCC(=O)OC(c1cnco1)c1nc(C(O)CCC)co1 (stereo not given) | inactive | inactive | inactive | inactive | – | – | – | – | – | –
2 | CCCCCCCCCCCCCC(=O)OC(c1ccco1)c1nc(C(O)CCC)co1 (stereo not given) | inactive | inactive | inactive | inactive | – | – | – | – | – | –
3 | CCCCCCCCCCCCCC(=O)O[C@@H](c1cnco1)c1nc([C@@H](O)C[C@@H](O)[C@@H](O)[C@@H](C)O)co1 [BENGAZOLE A] | – | – | – | – | > 32 | – | – | – | – | MIC (Candida albicans [5]): 1 µg/mL (≈ 1.91 µM); zone of inhibition at 10 µg/disc (Nakaseomyces glabratus [6]): 15 mm; zone of inhibition at 10 µg/disc (Pichia kudriavzevii [7]): 35 mm; MIC (Candida albicans [9]): 1 µg/mL (≈ 1.91 µM); zone of inhibition at 10 µg/disc (Candida albicans [10]): 15 mm; Activity (Escherichia coli): inactive; Activity (Pseudomonas aeruginosa): inactive; Activity (Staphylococcus aureus): inactive; zone of inhibition at 10 µg/disc (Candida albicans [11]): 50 mm; MIC (Candida albicans [12]): 1 µg/mL (≈ 1.91 µM); zone of inhibition at 10 µg/disc (Candida albicans [13]): 50 mm
4 | CCCCCCCCCCCCCC(=O)OC(c1ccco1)c1nc(C(CCC)O[Si](C)(C)C(C)(C)C)co1 (stereo not given) | inactive | inactive | inactive | inactive | – | – | – | – | – | –
5 | CCCC(O[Si](C)(C)C(C)(C)C)c1coc(C(O)c2ccco2)n1 (stereo not given) | inactive | inactive | inactive | inactive | – | – | – | – | – | –
6 | CSc1ncc(C(O)c2ccc(Br)cc2)o1 (stereo not given) | – | – | – | – | – | 9 | 12 | 13 | – | MIC (Pichia kudriavzevii [14]): 4 µg/mL (≈ 13.3 µM); MIC (Candida albicans [5]): 4 µg/mL (≈ 13.3 µM); MIC (Candida albicans [9]): 8 µg/mL (≈ 26.7 µM)
7 | CCCCCCCCCCCCCC(=O)OC(c1cnco1)C(C)(C)C (stereo not given) | – | – | – | – | > 32 | 0 | 0 | 0 | 0 | zone of inhibition at 300 µg/disc (Candida albicans [18]): 0 mm
8 | CCCCCCCCCCCCCC(=O)OC(c1ccccc1)c1cnc(SC)o1 (stereo not given) | – | – | – | – | > 32 | 0 | 0 | 0 | 0 | zone of inhibition at 300 µg/disc (Candida albicans [18]): 0 mm
9 | CSc1ncc(C(O)c2ccccc2)o1 (stereo not given) | – | – | – | – | – | 9 | – | 10 | – | –
10 | C[C@@H](O[Si](C)(C)C(C)(C)C)[C@@H]1OC(C)(C)O[C@@H]1C[C@@H](O)c1cocn1 | – | – | – | – | > 32 | 0 | 0 | 8 | 0 | zone of inhibition at 300 µg/disc (Candida albicans [18]): 0 mm
11 | CC(C)(C)C(O)c1cocn1 (stereo not given) | – | – | – | – | > 32 | 0 | 0 | 0 | 0 | zone of inhibition at 300 µg/disc (Candida albicans [18]): 0 mm
12 | CSc1ncc(C(O)C(C)(C)C)o1 (stereo not given) | – | – | – | – | – | 0 | – | – | – | –
13 | CCCC(O[Si](C)(C)C(C)(C)C)c1coc(C(O)c2cnco2)n1 (stereo not given) | inactive | inactive | inactive | inactive | – | – | – | – | – | –
14 | C[C@@H]1[C@H](O)[C@@H](C)/C=C/C=C/C=C/C=C/C=C/C=C/C=C/[C@H](O[C@@H]2O[C@H](C)[C@@H](O)[C@H](N)[C@@H]2O)C[C@@H]2O[C@](O)(C[C@@H](O)C[C@@H](O)[C@H](O)CC[C@@H](O)C[C@@H](O)CC(=O)O[C@H]1C)C[C@H](O)[C@H]2C(=O)O [AMPHOTERICIN B] | – | – | – | – | > 32 | – | – | – | – | MIC (Pichia kudriavzevii [14]): 0.25 µg/mL (≈ 0.271 µM); zone of inhibition at 5 µg/disc (Candida albicans [20]): 22 mm; MIC (Candida albicans [5]): 0.5 µg/mL (≈ 0.541 µM); zone of inhibition at 5 µg/disc (Pichia kudriavzevii [21]): 15 mm; zone of inhibition at 5 µg/disc (Candida albicans [22]): 23 mm; MIC (Candida albicans [9]): 0.5 µg/mL (≈ 0.541 µM); zone of inhibition at 5 µg/disc (Nakaseomyces glabratus [23]): 19 mm; zone of inhibition at 5 µg/disc (Candida albicans [24]): 12 mm
15 | COc1ccc(C(O)c2cnc(SC)o2)cc1 (stereo not given) | – | – | – | – | – | 0 | 0 | 8 | – | –
16 | CCCCCCCCCCCCCC(=O)OC(c1ccc2ccccc2c1)c1cnc(SC)o1 (stereo not given) | – | – | – | – | – | – | – | – | – | MIC (Pichia kudriavzevii [14]): > 64 µg/mL; MIC (Candida albicans [5]): > 64 µg/mL; MIC (Candida albicans [9]): > 64 µg/mL
17 | CCCCCCCCCCCCCC(=O)OC(c1ccccc1)c1nc(C(O)CCC)co1 (stereo not given) | inactive | inactive | inactive | inactive | – | – | – | – | – | –
18 | CCCCCCCCCCCCCC(=O)OC(c1cnc(SC)o1)C(C)(C)C (stereo not given) | – | – | – | – | > 32 | 0 | 0 | 0 | 0 | zone of inhibition at 300 µg/disc (Candida albicans [18]): 0 mm
19 | OC(c1ccc2ccccc2c1)c1cnco1 (stereo not given) | – | – | – | – | – | 7.5 | – | 10 | – | MIC (Pichia kudriavzevii [14]): > 64 µg/mL; MIC (Candida albicans [5]): > 64 µg/mL; MIC (Candida albicans [9]): 32 µg/mL (≈ 142 µM)
20 | CCCCCCCCCCCCCC(=O)OC(c1cnco1)c1nc(C(CCC)O[Si](C)(C)C(C)(C)C)co1 (stereo not given) | inactive | inactive | inactive | inactive | – | – | – | – | – | –
21 | CCCCCCCCCCCCCC(=O)OC(c1ccc(Br)cc1)c1cnc(SC)o1 (stereo not given) | – | – | – | – | > 32 | 0 | 0 | 0 | 0 | MIC (Pichia kudriavzevii [14]): > 64 µg/mL; zone of inhibition at 300 µg/disc (Candida albicans [18]): 0 mm; MIC (Candida albicans [5]): > 64 µg/mL; MIC (Candida albicans [9]): > 64 µg/mL
22 | CCCC(O[Si](C)(C)C(C)(C)C)c1coc(C(O)c2ccccc2)n1 (stereo not given) | inactive | inactive | inactive | inactive | – | – | – | – | – | –
23 | OC(c1ccccc1)c1cnco1 (stereo not given) | – | – | – | – | – | 9 | – | 10 | – | –
24 | C[C@@H](O[Si](C)(C)C(C)(C)C)[C@@H]1OC(C)(C)O[C@@H]1C[C@H](O)c1cocn1 | – | – | – | – | > 32 | 9 | 0 | 10 | 0 | zone of inhibition at 300 µg/disc (Candida albicans [18]): 0 mm
25 | CCCCCCCCCCCCCC(=O)OC(c1ccc2ccccc2c1)c1cnco1 (stereo not given) | – | – | – | – | – | – | – | – | – | MIC (Pichia kudriavzevii [14]): > 64 µg/mL; MIC (Candida albicans [5]): > 64 µg/mL; MIC (Candida albicans [9]): > 64 µg/mL
26 | O=Cc1cocn1 | – | – | – | – | > 32 | – | – | – | 10 | –
27 | CCCCCCCCCCCCCC(=O)OC(c1ccccc1)c1nc(C(CCC)O[Si](C)(C)C(C)(C)C)co1 (stereo not given) | inactive | inactive | inactive | inactive | – | – | – | – | – | –
28 | CCCCCCCCCCCCCC(=O)OC(c1ccccc1)c1cnco1 (stereo not given) | – | – | – | – | > 32 | 0 | 0 | 0 | 0 | zone of inhibition at 300 µg/disc (Candida albicans [18]): 0 mm
